Columns and labels:
[1] = melting temperature; fluorescence melt of hairpins on a sequencing array, two-state fit, raised by 9.35 °C to match UV melts; conditions: sodium 0.088 M
Summary of the method: (§1)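 Melting temperature and folding enthalpy were derived from bootstrapped two-state fits. The fitted temperatures were raised by 9.35 °C to agree with UV melts, and four replicates were combined by inverse variance. The underlying data were Cy3 fluorescence images of library hairpins, with annealed Cy3 and quencher oligos, on a sequenced MiSeq flow cell in 50 mM Na-HEPES pH 8.0, 25 mM NaCl, taken in 2.5 °C steps up to 60 °C, normalised to pre-quench Cy3 and to control constructs.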

[2] = folding enthalpy; higher = less favourable; fluorescence melt of hairpins on a sequencing array, two-state fit; conditions: sodium 0.088 M
Summary of the method: as §1

GATCAATTTGTTGATC ((((((....))))))
Tm [1]: 47.3 °C | folding enthalpy [2]: -35.6 kcal/mol

GATCACAACCGTGATC ((((((....))))))
Tm [1]: 57.2 °C | folding enthalpy [2]: -39.2 kcal/mol

GATCACAATGTGATC ((((((...))))))
Tm [1]: 55.6 °C | folding enthalpy [2]: -36.8 kcal/mol

GATCACAATTGTGATC ((((((....))))))
Tm [1]: 56.1 °C | folding enthalpy [2]: -41.6 kcal/mol

GATCACACTAGTGATC ((((((....))))))
Tm [1]: 58.8 °C | folding enthalpy [2]: -43.4 kcal/mol

GATCACAGACGTGATC ((((((....))))))
Tm [1]: 57 °C | folding enthalpy [2]: -37 kcal/mol

GATCACAGATGTGATC ((((((....))))))
Tm [1]: 56.8 °C | folding enthalpy [2]: -37.8 kcal/mol

GATCACAGCGTGATC ((((((...))))))
Tm [1]: 61.9 °C | folding enthalpy [2]: -42 kcal/mol

GATCACAGGCGTGATC ((((((....))))))
Tm [1]: 57.3 °C | folding enthalpy [2]: -36 kcal/mol

GATCACAGGTGTGATC ((((((....))))))
Tm [1]: 59.9 °C | folding enthalpy [2]: -36.4 kcal/mol

GATCACAGTGGTGATC ((((((....))))))
Tm [1]: 56.5 °C | folding enthalpy [2]: -50 kcal/mol

GATCACATATGTGATC ((((((....))))))
Tm [1]: 58.9 °C | folding enthalpy [2]: -41.9 kcal/mol

GATCACATCAGTGATC ((((((....))))))
Tm [1]: 58.4 °C | folding enthalpy [2]: -42.1 kcal/mol

GATCACATCCGTGATC ((((((....))))))
Tm [1]: 56.6 °C | folding enthalpy [2]: -46 kcal/mol

GATCACATTGTGATC ((((((...))))))
Tm [1]: 57.9 °C | folding enthalpy [2]: -33.7 kcal/mol

GATCACCAACGTGATC ((((((....))))))
Tm [1]: 53.8 °C | folding enthalpy [2]: -41.6 kcal/mol

GATCACCAAGGTGATC ((((((....))))))
Tm [1]: 60 °C | folding enthalpy [2]: -43.3 kcal/mol

GATCACCACAGTGATC ((((((....))))))
Tm [1]: 57.4 °C | folding enthalpy [2]: -40.4 kcal/mol

GATCACCATCGTGATC ((((((....))))))
Tm [1]: 54.5 °C | folding enthalpy [2]: -31.8 kcal/mol

GATCACCATTGTGATC ((((((....))))))
Tm [1]: 56.3 °C | folding enthalpy [2]: -39.2 kcal/mol

GATCACCCAGGTGATC ((((((....))))))
Tm [1]: 61.6 °C | folding enthalpy [2]: -35.7 kcal/mol

GATCACCCTGTGATC ((((((...))))))
Tm [1]: 59.3 °C | folding enthalpy [2]: -42.3 kcal/mol

GATCACCGAAAGGTATC (((.(((....))))))
Tm [1]: 34.1 °C | folding enthalpy [2]: -15.8 kcal/mol

GATCACCGAAAGGTCATC (((.(((....))).)))
Tm [1]: 32.5 °C | folding enthalpy [2]: -16.8 kcal/mol

GATCACCGACGTGATC ((((((....))))))
Tm [1]: 54.5 °C | folding enthalpy [2]: -32.5 kcal/mol

GATCACCGAGTGATC ((((((...))))))
Tm [1]: 55.4 °C | folding enthalpy [2]: -34.9 kcal/mol

GATCACCGCGGTGATC ((((((....))))))
Tm [1]: 67.2 °C | folding enthalpy [2]: -44.1 kcal/mol

GATCACCGCTGTGATC ((((((....))))))
Tm [1]: 57 °C | folding enthalpy [2]: -36.3 kcal/mol

GATCACCGTTGTGATC ((((((....))))))
Tm [1]: 55.4 °C | folding enthalpy [2]: -39.8 kcal/mol

GATCACCTATGTGATC ((((((....))))))
Tm [1]: 57.1 °C | folding enthalpy [2]: -40.1 kcal/mol

GATCACGAAAGTGCAATC ((((((....)))..)))
Tm [1]: 28.1 °C | folding enthalpy [2]: -10 kcal/mol

GATCACGAAAGTGCGATC ((((((....)))..)))
Tm [1]: 29.5 °C | folding enthalpy [2]: -16.3 kcal/mol

GATCACGAAAGTGTGATC ((((((....)))..)))
Tm [1]: 47.9 °C | folding enthalpy [2]: -27 kcal/mol

GATCACGAGAGTGATC ((((((....))))))
Tm [1]: 67.8 °C | folding enthalpy [2]: -28.4 kcal/mol

GATCACGAGGGTGATC ((((((....))))))
Tm [1]: 54.6 °C | folding enthalpy [2]: -38.1 kcal/mol

GATCACGCCTGTGATC ((((((....))))))
Tm [1]: 59.4 °C | folding enthalpy [2]: -49.5 kcal/mol

GATCACGCGCGTGATC ((((((....))))))
Tm [1]: 62.7 °C | folding enthalpy [2]: -62 kcal/mol

GATCACGGGAGTGATC ((((((....))))))
Tm [1]: 68.5 °C | folding enthalpy [2]: -37.6 kcal/mol

GATCACGGTGTGATC ((((((...))))))
Tm [1]: 61.3 °C | folding enthalpy [2]: -30.5 kcal/mol

GATCACGGTTGTGATC ((((((....))))))
Tm [1]: 61 °C | folding enthalpy [2]: -31.2 kcal/mol

GATCACGTAGGTGATC ((((((....))))))
Tm [1]: 63.9 °C | folding enthalpy [2]: -39 kcal/mol

GATCACGTATGTGATC ((((((....))))))
Tm [1]: 68.2 °C | folding enthalpy [2]: -38.5 kcal/mol

GATCACGTCGTGATC ((((((...))))))
Tm [1]: 61.1 °C | folding enthalpy [2]: -40.5 kcal/mol

GATCACGTGGTGATC ((((((...))))))
Tm [1]: 56.5 °C | folding enthalpy [2]: -46.3 kcal/mol

GATCACGTTGGTGATC ((((((....))))))
Tm [1]: 58.2 °C | folding enthalpy [2]: -37 kcal/mol

GATCACGTTGTGATC ((((((...))))))
Tm [1]: 60.1 °C | folding enthalpy [2]: -38.1 kcal/mol

GATCACTAAAGTGATC ((((((....))))))
Tm [1]: 54.5 °C | folding enthalpy [2]: -38.6 kcal/mol

GATCACTACGTGATC ((((((...))))))
Tm [1]: 61.7 °C | folding enthalpy [2]: -39.7 kcal/mol

GATCACTAGGGTGATC ((((((....))))))
Tm [1]: 57.3 °C | folding enthalpy [2]: -41.7 kcal/mol

GATCACTATGGTGATC ((((((....))))))
Tm [1]: 59 °C | folding enthalpy [2]: -41.5 kcal/mol

GATCACTATTGTGATC ((((((....))))))
Tm [1]: 58.3 °C | folding enthalpy [2]: -37.8 kcal/mol

GATCACTCCGGTGATC ((((((....))))))
Tm [1]: 56.9 °C | folding enthalpy [2]: -37.8 kcal/mol

GATCACTCGAGTGATC ((((((....))))))
Tm [1]: 59.4 °C | folding enthalpy [2]: -39.9 kcal/mol

GATCACTCGGGTGATC ((((((....))))))
Tm [1]: 57.6 °C | folding enthalpy [2]: -37.4 kcal/mol

GATCACTCGGTGATC ((((((...))))))
Tm [1]: 58.9 °C | folding enthalpy [2]: -37.8 kcal/mol

GATCACTGCTGTGATC ((((((....))))))
Tm [1]: 57.1 °C | folding enthalpy [2]: -38.2 kcal/mol

GATCACTGGCGTGATC ((((((....))))))
Tm [1]: 55.2 °C | folding enthalpy [2]: -41.4 kcal/mol

GATCACTTAAGTGATC ((((((....))))))
Tm [1]: 59.3 °C | folding enthalpy [2]: -38 kcal/mol

GATCACTTCGTGATC ((((((...))))))
Tm [1]: 58.9 °C | folding enthalpy [2]: -46.6 kcal/mol

GATCACTTCTGTGATC ((((((....))))))
Tm [1]: 58.9 °C | folding enthalpy [2]: -38.4 kcal/mol

GATCAGAAAACTGATC ((((((....))))))
Tm [1]: 43.6 °C | folding enthalpy [2]: -29.2 kcal/mol

GATCAGAACACTGATC ((((((....))))))
Tm [1]: 48.5 °C | folding enthalpy [2]: -32.1 kcal/mol

GATCAGAACGCTGATC ((((((....))))))
Tm [1]: 47.3 °C | folding enthalpy [2]: -29.5 kcal/mol

GATCAGAAGCCTGATC ((((((....))))))
Tm [1]: 47.1 °C | folding enthalpy [2]: -31.7 kcal/mol

GATCAGAATACTGATC ((((((....))))))
Tm [1]: 47.4 °C | folding enthalpy [2]: -39.2 kcal/mol

GATCAGAATTCTGATC ((((((....))))))
Tm [1]: 50.4 °C | folding enthalpy [2]: -43.5 kcal/mol

GATCAGACAACTGATC ((((((....))))))
Tm [1]: 45.9 °C | folding enthalpy [2]: -32.3 kcal/mol

GATCAGACACCTGATC ((((((....))))))
Tm [1]: 47.1 °C | folding enthalpy [2]: -34.1 kcal/mol

GATCAGACGACTGATC ((((((....))))))
Tm [1]: 47.5 °C | folding enthalpy [2]: -39.2 kcal/mol

GATCAGACTACTGATC ((((((....))))))
Tm [1]: 49.1 °C | folding enthalpy [2]: -33 kcal/mol

GATCAGAGAGCTGATC ((((((....))))))
Tm [1]: 46.2 °C | folding enthalpy [2]: -31 kcal/mol

GATCAGAGCACTGATC ((((((....))))))
Tm [1]: 49.3 °C | folding enthalpy [2]: -36.5 kcal/mol

GATCAGAGTTCTGATC ((((((....))))))
Tm [1]: 50.5 °C | folding enthalpy [2]: -36.6 kcal/mol

GATCAGATGACTGATC ((((((....))))))
Tm [1]: 47.8 °C | folding enthalpy [2]: -35.3 kcal/mol

GATCAGATGTCTGATC ((((((....))))))
Tm [1]: 49.7 °C | folding enthalpy [2]: -41.8 kcal/mol

GATCAGATTTCTGATC ((((((....))))))
Tm [1]: 52.9 °C | folding enthalpy [2]: -41 kcal/mol

GATCAGCACACTGATC ((((((....))))))
Tm [1]: 53.4 °C | folding enthalpy [2]: -32.3 kcal/mol

GATCAGCACTCTGATC ((((((....))))))
Tm [1]: 49.9 °C | folding enthalpy [2]: -30.8 kcal/mol

GATCAGCAGTCTGATC ((((((....))))))
Tm [1]: 48.8 °C | folding enthalpy [2]: -34.4 kcal/mol

GATCAGCCACCTGATC ((((((....))))))
Tm [1]: 49.6 °C | folding enthalpy [2]: -33.8 kcal/mol

GATCAGCCCCCTGATC ((((((....))))))
Tm [1]: 48.2 °C | folding enthalpy [2]: -36.2 kcal/mol

GATCAGCCGCCTGATC ((((((....))))))
Tm [1]: 50.5 °C | folding enthalpy [2]: -32.5 kcal/mol

GATCAGCCGCTGATC ((((((...))))))
Tm [1]: 48.7 °C | folding enthalpy [2]: -41 kcal/mol

GATCAGCCGTCTGATC ((((((....))))))
Tm [1]: 51.6 °C | folding enthalpy [2]: -43.6 kcal/mol

GATCAGCGCCCTGATC ((((((....))))))
Tm [1]: 49 °C | folding enthalpy [2]: -39.5 kcal/mol

GATCAGCGCTCTGATC ((((((....))))))
Tm [1]: 50.4 °C | folding enthalpy [2]: -33.9 kcal/mol

GATCAGCGGACTGATC ((((((....))))))
Tm [1]: 50.3 °C | folding enthalpy [2]: -33.9 kcal/mol

GATCAGCGGGCTGATC ((((((....))))))
Tm [1]: 63.8 °C | folding enthalpy [2]: -38.8 kcal/mol

GATCAGCTATCTGATC ((((((....))))))
Tm [1]: 49.3 °C | folding enthalpy [2]: -34.7 kcal/mol

GATCAGCTCACTGATC ((((((....))))))
Tm [1]: 52.2 °C | folding enthalpy [2]: -31.9 kcal/mol

GATCAGCTCCCTGATC ((((((....))))))
Tm [1]: 49.1 °C | folding enthalpy [2]: -32.3 kcal/mol

GATCAGCTCTCTGATC ((((((....))))))
Tm [1]: 49.3 °C | folding enthalpy [2]: -36.9 kcal/mol

GATCAGCTGACTGATC ((((((....))))))
Tm [1]: 51.5 °C | folding enthalpy [2]: -37.6 kcal/mol

GATCAGCTTGCTGATC ((((((....))))))
Tm [1]: 68.8 °C | folding enthalpy [2]: -47.5 kcal/mol

GATCAGGAGCTGATC ((((((...))))))
Tm [1]: 46.5 °C | folding enthalpy [2]: -32.3 kcal/mol

GATCAGGATCCTGATC ((((((....))))))
Tm [1]: 54.3 °C | folding enthalpy [2]: -53.1 kcal/mol
